In ChEMBL document CHEMBL3098104, “Design, synthesis and preliminary SAR studies of novel N-arylmethyl substituted piperidine-linked aniline derivatives as potent HIV-1 NNRTIs” (Bioorg Med Chem, 2014):

Legend:
[1] = target: Human immunodeficiency virus type 1 reverse transcriptase (Human immunodeficiency virus 1, UniProt Q72547); assay: Inhibition of wild-type HIV1 reverse transcriptase assessed as incorporation of biotin-labeled dUTP
Summary of the method: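 HIV-1 RT enzyme assay with poly(A)·oligo(dT)15 as template-primer. Incorporation of digoxigenin- and biotin-labeled dUTP into DNA was read colorimetrically with the peroxidase substrate ABTS.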

[2] = test system: Human immunodeficiency virus 1; assay: Fold resistance, ratio of EC50 for HIV1 RES056 expressing K103N/Y181C mutant infected in human MT4 cells to EC50 for wild-type HIV1 3B infected in human MT4 cells; type: functional
Summary of the method: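 MTT protection assay in MT-4 cells run in parallel against the K103N/Y181C double mutant (RES056) and wild-type IIIB. Viability read 5 days after infection. Fold resistance = EC50 against the mutant divided by EC50 against IIIB. Median of two or three parallel assays.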

[3] = Selectivity index, ratio of CC50 for human MT4 cells to EC50 for HIV1 3B infected in human MT4 cells; type: toxicity, cell-based; conditions: read-out: Ratio CC50/EC50
Summary of the method: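 MT-4 cells at 6 × 10^5 cells/ml, in triplicate wells, infected with HIV-1 IIIB or mock-infected. Compounds added from 10× stocks at the start of infection. MTT viability read on day 5. SI = CC50 (mock-infected cells) / EC50 (IIIB). Median of two or three parallel assays.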

[4] = test system: Human immunodeficiency virus 2; assay: Antiviral activity against HIV2 ROD infected in human MT4 cells assessed as inhibition of viral cytopathicity after 5 days by MTT assay; type: functional, organism-based; conditions: Human immunodeficiency virus 2, ISOLATE ROD, MT4, 120 h
Summary of the method: (§1)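 HIV-infected MT-4 cells were compared with mock-infected wells in triplicate. Exponentially growing cells were pelleted for 5 min at 1000 rpm and resuspended at 6 × 10^5 cells/ml. Compound was added at the start of infection from stocks at 10× final concentration. Viability was read by MTT five days post-infection. EC50 is the concentration giving 50% protection against virus-induced cytotoxicity, taken as the median of two or three parallel assays.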

[5] = Cytotoxicity against human MT4 cells assessed as cell viability after 5 days by MTT assay; type: cell-based
Summary of the method: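 Mock-infected MT-4 cells, from exponentially growing cultures pelleted and resuspended at 6 × 10^5 cells/ml, were run in triplicate wells alongside the infected series. Compound was added from 10× stocks at the start of the experiment. Viability was read by MTT after five days. CC50 is the concentration that lowers viability by 50%, taken as the median of two or three parallel assays.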

[6] = test system: Human immunodeficiency virus 1; assay: Antiviral activity against HIV1 RES056 harboring reverse transcriptase K103N/Y181C mutant infected in human MT4 cells assessed as inhibition of viral cytopathicity after 5 days by MTT assay; type: functional, organism-based; conditions: Human immunodeficiency virus 1, RES056, MT4, 120 h
Summary of the method: (§2)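 MT-4 cells pelleted 5 min at 1000 rpm, resuspended at 6 × 10^5 cells/ml and plated. Compounds added from 10× stocks at the start, in triplicate wells, to HIV-infected and mock-infected cells in parallel. Viability read by MTT 5 days after infection. EC50 is 50% protection from virus-induced cytotoxicity. CC50 is 50% loss of viability in mock-infected cells. SI = CC50/EC50. Median of two or three parallel assays.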

[7] = test system: Human immunodeficiency virus 1; assay: Antiviral activity against wild-type HIV1 3B infected in human MT4 cells assessed as inhibition of viral cytopathicity after 5 days by MTT assay; type: functional, organism-based; conditions: Human immunodeficiency virus 1, 3B, MT4, 120 h; summary of the method: as §1
[8] = Selectivity index, ratio of CC50 for human MT4 cells to EC50 for HIV1 RES056 harboring reverse transcriptase K103N/Y181C mutant infected in human MT4 cells; type: toxicity, cell-based; conditions: read-out: Ratio CC50/EC50; summary of the method: as §2

Row | SMILES | IC50 [1] [nM] | Ratio EC50 [2] | selectivity ratio [3] | EC50 [4] [µM] | CC50 at 120 h [5] [µM] | EC50 [6] [µM] | EC50 [7] [nM] | selectivity ratio [8]
1 | Cc1cc(C#N)cc(C)c1Oc1ccc([N+](=O)[O-])c(NC2CCN(Cc3ccc(S(C)(=O)=O)cc3)CC2)c1 | 360 | >10770 | > 10800 | > 234 | > 234 | > 234 | 22 | 
2 | Cc1cc(C)c(Oc2ccc([N+](=O)[O-])c(NC3CCN(Cc4ccc(C(N)=O)cc4)CC3)c2)c(C)c1 |  | >457 | 457 | > 27 | 27 | > 27 | 59 | < 1
3 | CC(=O)c1ccc(CN2CCC(Nc3cc(Oc4c(C)cc(C)cc4C)ccc3[N+](=O)[O-])CC2)cc1 |  | >1312 | 1310 | > 138 | 138 | > 138 | 110 | < 1
4 | Cc1cc(C#N)cc(C)c1Oc1ccc([N+](=O)[O-])c(NC2CCN(Cc3ccncc3)CC2)c1 |  | >336 | 336 | > 19 | 19 | > 19 | 56 | < 1
5 | COC(=O)c1ccc(CN2CCC(Nc3cc(Oc4c(C)cc(C)cc4C)ccc3[N+](=O)[O-])CC2)cc1 |  | >246 | > 246 | > 248 | > 248 | > 248 | 1000 | 
6 | O=C1Nc2ccc(Cl)cc2[C@@](C#CC2CC2)(C(F)(F)F)O1 [EFAVIRENZ] |  | 70 | > 855 |  | > 6.3 |  | 7.4 | > 12
7 | Cc1cc(C#N)cc(C)c1Oc1ccc([N+](=O)[O-])c(NC2CCN(Cc3ccc([N+](=O)[O-])cc3)CC2)c1 |  | >269 | 269 | > 182 | 182 | > 182 | 670 | < 1
8 | Cc1cc(C)c(Oc2ccc([N+](=O)[O-])c(NC3CCN(Cc4ccncc4)CC3)c2)c(C)c1 |  | >258 | 258 | > 21 | 21 | > 21 | 82 | < 1
9 | Cc1cc(C)c(Oc2ccc([N+](=O)[O-])c(NC3CCN(Cc4ccc(S(N)(=O)=O)cc4)CC3)c2)c(C)c1 |  | >615 | 615 | > 22 | 22 | > 22 | 36 | < 1
10 | Cc1cc(C#N)cc(C)c1Oc1ccc([N+](=O)[O-])c(NC2CCN(Cc3ccc(CO)cc3)CC2)c1 |  | >80 | 80 | > 11 | 11 | > 11 | 140 | < 1
11 | Cc1cc(C#N)cc(C)c1Oc1ccc([N+](=O)[O-])c(NC2CCN(Cc3ccc(S(N)(=O)=O)cc3)CC2)c1 |  | >782 | 782 | > 23 | 23 | > 23 | 29 | < 1
12 | CC(=O)c1ccc(CN2CCC(Nc3cc(Oc4c(C)cc(C#N)cc4C)ccc3[N+](=O)[O-])CC2)cc1 |  | >1630 | > 1630 | > 251 | > 251 | > 251 | 150 | 
13 | Cc1cc(C)c(Oc2ccc([N+](=O)[O-])c(NC3CCN(Cc4ccc(CO)cc4)CC3)c2)c(C)c1 |  | >255 | 255 | > 25 | 25 | > 25 | 96 | < 1
14 | CC(C)Nc1cccnc1N1CCN(C(=O)c2cc3cc(NS(C)(=O)=O)ccc3[nH]2)CC1 [DELAVIRDINE] |  | >277 | > 277 |  | > 36 | > 36 |  | 
15 | Cc1cn([C@H]2C[C@H](N=[N+]=[N-])[C@@H](CO)O2)c(=O)[nH]c1=O [ZIDOVUDINE] |  |  | > 13100 | 0.0057 | > 94 | 0.0074 | 7.2 | > 12600
16 | Cc1cc(C#N)cc(C)c1Oc1ccc([N+](=O)[O-])c(NC2CCN(Cc3ccc(C(=O)O)cc3)CC2)c1 |  | >159 | 159 | > 30 | 30 | > 30 | 190 | < 1
17 | Cc1cc(C)c(Oc2ccc([N+](=O)[O-])c(NC3CCN(Cc4ccc(C(=O)O)cc4)CC3)c2)c(C)c1 |  | >161 | 161 | > 35 | 35 | > 35 | 220 | < 1
18 | CC(=O)Nc1ccc(Oc2c(C)cc(C#N)cc2C)cc1NC1CCN(Cc2ccc(S(N)(=O)=O)cc2)CC1 |  |  |  | > 228 | > 228 |  | > 228000 | 
19 | O=c1[nH]cnc2c1ncn2[C@H]1CC[C@@H](CO)O1 [DIDANOSINE] |  |  | > 11 | 18 | > 212 |  | 19000 | > 12
20 | Cc1cc(C)c(Oc2ccc([N+](=O)[O-])c(NC3CCN(Cc4ccccc4)CC3)c2)c(C)c1 |  | >37 | 37 | > 25 | 25 | > 25 | 660 | < 1
21 | COC(=O)c1ccc(CN2CCC(Nc3cc(Oc4c(C)cc(C#N)cc4C)ccc3[N+](=O)[O-])CC2)cc1 |  | >1208 | ≥ 1210 | > 160 | ≥ 160 | > 160 | 130 | 
22 | Cc1cc(C)c(Oc2ccc([N+](=O)[O-])c(NC3CCN(Cc4ccc(S(C)(=O)=O)cc4)CC3)c2)c(C)c1 |  | >5895 | 5900 | > 158 | 158 | > 158 | 27 | < 1
23 | Cc1cc(C#N)cc(C)c1Oc1ccc([N+](=O)[O-])c(NC2CCN(Cc3ccccc3)CC2)c1 |  | >4.4 | 4.4 | > 2.8 | 2.8 | > 2.8 | 630 | < 1
24 | Cc1cc(C)c(Oc2ccc([N+](=O)[O-])c(NC3CCN(Cc4ccc([N+](=O)[O-])cc4)CC3)c2)c(C)c1 |  | >70 | 70 | > 147 | 147 | > 147 | 2100 | < 1
25 | Cc1cc(C#N)cc(C)c1Oc1ccc([N+](=O)[O-])c(NC2CCN(Cc3ccc(C(N)=O)cc3)CC2)c1 |  | >430 | 430 | > 27 | 27 | > 27 | 62 | < 1
26 | Cc1cc(C#N)cc(C)c1Oc1ccc(N)c(NC2CCN(Cc3ccc(S(N)(=O)=O)cc3)CC2)c1.Cl |  | 114 | 505 | > 22 | 22 | 4.8 | 43 | 4.4
